The source of these data is ChEMBL document CHEMBL2321752, “A potent and highly efficacious Bcl-2/Bcl-xL inhibitor” (J Med Chem, 2013).

The target in test [1] is Apoptosis regulator Bcl-2 (Homo sapiens, UniProt P10415). Description: Binding affinity to BCL2 (unknown origin) after 2 hrs by fluorescence polarization assay. The essentials:
(§1)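 Competitive FP binding assay. Preformed protein/fluorescent probe complexes were used at 1.5/1 nM for Bcl-2, 10/2 nM for Bcl-xL and 20/2 nM for Mcl-1. These were mixed with serially diluted inhibitor and shaken gently for 2 h at room temperature before millipolarization was read. IC50 came from nonlinear regression, and Ki was calculated from IC50.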
Background: In fluorescence polarisation assays a small probe gives low polarisation when free and higher when bound to something large.

A further test has as its system NCI-H1417. Description: Cytotoxicity against human NCI-H1417 cells assessed as growth inhibition after 4 days by WST assay. Conditions: NCI-H1417, 96 h. It is filed as functional, cell-based. The gist of the method: (§2)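 Human small-cell lung cancer line from ATCC, kept in RPMI-1640 with 10% FBS. Cells were exposed to serial compound concentrations for 4 days. WST-8 dye was then added for a further 1–2 h and absorbance read at 450 nm. IC50 was derived from absorbance of treated versus untreated cells. At least three independent experiments per cell line; standard deviation reported.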

The next test concerns NCI-H187. Description: Cytotoxicity against human NCI-H187 cells assessed as growth inhibition after 4 days by WST assay. It is filed as functional, cell-based. Particulars: NCI-H187, 96 h. The gist of the method: as §2
For the next test, the system named is NCI-H1963. The test can be described thus: Cytotoxicity against human NCI-H1963 cells assessed as growth inhibition after 4 days by WST assay. Type of test: functional, cell-based. Conditions: NCI-H1963, 96 h. The essentials: as §2
A short description of test [2]: Cytotoxicity against human NCI-H146 cells assessed as growth inhibition after 4 days by WST assay. Type of test: functional, cell-based. Conditions: NCI-H146, 96 h.
A further test has as its target Bcl-2-like protein 1 (Homo sapiens, UniProt Q07817). The test can be described thus: Binding affinity to BCL-XL (unknown origin) after 2 hrs by fluorescence polarization assay. The gist of the method: as §1

Apoptosis regulator Bcl-2, sequence (P10415 whole entry): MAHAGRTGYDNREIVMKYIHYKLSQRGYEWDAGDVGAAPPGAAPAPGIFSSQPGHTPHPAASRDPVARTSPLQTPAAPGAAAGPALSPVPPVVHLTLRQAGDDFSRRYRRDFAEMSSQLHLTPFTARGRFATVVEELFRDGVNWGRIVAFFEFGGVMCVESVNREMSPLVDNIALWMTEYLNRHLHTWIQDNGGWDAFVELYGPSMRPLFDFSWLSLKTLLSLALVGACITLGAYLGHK
Bcl-2-like protein 1, sequence (Q07817 whole entry): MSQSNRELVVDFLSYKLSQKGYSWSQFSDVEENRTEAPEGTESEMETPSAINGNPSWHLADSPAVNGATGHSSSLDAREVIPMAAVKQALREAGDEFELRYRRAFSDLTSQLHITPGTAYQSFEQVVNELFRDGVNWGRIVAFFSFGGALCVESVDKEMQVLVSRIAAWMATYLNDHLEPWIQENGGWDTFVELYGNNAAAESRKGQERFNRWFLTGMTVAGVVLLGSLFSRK

As for `Cc1c(C(=O)O)c(-c2cccc(N3CCN(c4ccc(NS(=O)(=O)c5ccc(N[C@H](CCN(C)C)CSc6ccccc6)c([N+](=O)[O-])c5)cc4)CC3)c2)c(-c2ccc(Cl)cc2)n1C`, in test [1], the IC50 – broadly, the concentration that gives 50% inhibition – stood at 1.3 nM.
With `CN(C)CC[C@H](CSc1ccccc1)Nc1ccc(S(=O)(=O)NC(=O)c2ccc(N3CCN(Cc4ccccc4-c4ccc(Cl)cc4)CC3)cc2)cc1[N+](=O)[O-]` [ABT 737], the IC50 in the test on NCI-H1417 turned out to be 173 nM; in the test with NCI-H187, 138 nM; in the test with NCI-H1963, 54 nM.
`CN(C)CC[C@H](CSc1ccccc1)Nc1ccc(S(=O)(=O)Nc2ccc(N3CCN(c4cccc(-c5c(C(=O)NS(C)(=O)=O)cnn5-c5ccc(Cl)cc5)c4)CC3)cc2)cc1[N+](=O)[O-]`: the IC50 was more than 1000 nM in test [2], 5 nM at Bcl-2-like protein 1 and 5.4 nM in test [1].
Consider `CN(C)CC[C@H](CSc1ccccc1)Nc1ccc(S(=O)(=O)Nc2ccc(N3CCN(c4cccc(-c5cn(C)nc5-c5ccc(Cl)cc5)c4)CC3)cc2)cc1[N+](=O)[O-]`, for which the IC50 in test [2] is more than 10000 nM; at Bcl-2-like protein 1 it was 26 nM; in test [1] it was 140 nM.
`Cc1c(C(N)=O)c(-c2cccc(N3CCN(c4ccc(NS(=O)(=O)c5ccc(N[C@H](CCN(C)C)CSc6ccccc6)c([N+](=O)[O-])c5)cc4)CC3)c2)c(-c2ccc(Cl)cc2)n1C`: the figures for the IC50 (in test [2]; on Bcl-2-like protein 1; in test [1]) were 245 nM, 14 nM and 19 nM, respectively.
Consider `Cc1oc(-c2ccc(Cl)cc2)c(-c2cccc(N3CCN(c4ccc(NS(=O)(=O)c5ccc(N[C@H](CCN(C)C)CSc6ccccc6)c([N+](=O)[O-])c5)cc4)CC3)c2)c1C(=O)O`, for which the IC50 came to 199 nM in test [2], 4.7 nM on Bcl-2-like protein 1 and 3.8 nM in test [1].
`CN(C)CC[C@H](CSc1ccccc1)Nc1ccc(S(=O)(=O)Nc2ccc(N3CCN(c4cccc(-c5ccnn5-c5ccc(Cl)cc5)c4)CC3)cc2)cc1[N+](=O)[O-]`: the IC50 in test [2] was more than 10000 nM; at Bcl-2-like protein 1, 32 nM; in test [1], 110 nM.
On the same counts, the results for `Cc1c(C(=O)N2CC(C)(O)C2)c(-c2cccc(N3CCN(c4ccc(NS(=O)(=O)c5ccc(N[C@H](CCN(C)C)CSc6ccccc6)c([N+](=O)[O-])c5)cc4)CC3)c2)c(-c2ccc(Cl)cc2)n1C` are 66 nM, 9.4 nM and 5.6 nM.
The corresponding values for `Cc1c(C#N)c(-c2cccc(N3CCN(c4ccc(NS(=O)(=O)c5ccc(N[C@H](CCN(C)C)CSc6ccccc6)c([N+](=O)[O-])c5)cc4)CC3)c2)c(-c2ccc(Cl)cc2)n1C` are 491 nM, 4.5 nM and 17 nM.
For `CN(C)CC[C@H](CSc1ccccc1)Nc1ccc(S(=O)(=O)Nc2ccc(N3CCN(c4cccc(-c5cnn(C)c5-c5ccc(Cl)cc5)c4)CC3)cc2)cc1[N+](=O)[O-]`, the IC50 in test [2] was more than 10000 nM; at Bcl-2-like protein 1, 15 nM; in test [1], 210 nM.
In the case of `Cc1c(C(=O)N[C@H]2C[C@@](C)(O)C2)c(-c2cccc(N3CCN(c4ccc(NS(=O)(=O)c5ccc(N[C@H](CCN(C)C)CSc6ccccc6)c([N+](=O)[O-])c5)cc4)CC3)c2)c(-c2ccc(Cl)cc2)n1C`, the results for the IC50 (in test [2]; on Bcl-2-like protein 1; in test [1]) were 12 nM, 15 nM and 7.5 nM, respectively.
The corresponding values for `CCCCn1c(C)c(C(=O)O)c(-c2cccc(N3CCN(c4ccc(NS(=O)(=O)c5ccc(N[C@H](CCN(C)C)CSc6ccccc6)c([N+](=O)[O-])c5)cc4)CC3)c2)c1-c1ccc(Cl)cc1` are 67 nM, 16 nM and 23 nM.
As for `CN(C)CC[C@H](CSc1ccccc1)Nc1ccc(S(=O)(=O)Nc2ccc(N3CCN(c4cccc(-c5c(C(=O)NS(C)(=O)=O)ncn5-c5ccc(Cl)cc5)c4)CC3)cc2)cc1[N+](=O)[O-]`, the IC50 in test [2] was more than 1000 nM; on Bcl-2-like protein 1, 8.3 nM; in test [1], 3.8 nM.
Regarding `Cc1c(C(=O)NS(C)(=O)=O)c(-c2cccc(N3CCN(c4ccc(NS(=O)(=O)c5ccc(N[C@H](CCN(C)C)CSc6ccccc6)c([N+](=O)[O-])c5)cc4)CC3)c2)c(-c2ccc(Cl)cc2)n1C`, the IC50 in test [2] came to 38 nM; in test [1], 0.9 nM.
With `CN(C)CC[C@H](CSc1ccccc1)Nc1ccc(S(=O)(=O)Nc2ccc(N3CCN(c4cccc(-c5cncn5-c5ccc(Cl)cc5)c4)CC3)cc2)cc1[N+](=O)[O-]`, the values for the IC50 (in test [2]; on Bcl-2-like protein 1; in test [1]) were more than 10000 nM, 18 nM and 46 nM, respectively.
On the same counts, the results for `CCCn1c(C)c(C(=O)O)c(-c2cccc(N3CCN(c4ccc(NS(=O)(=O)c5ccc(N[C@H](CCN(C)C)CSc6ccccc6)c([N+](=O)[O-])c5)cc4)CC3)c2)c1-c1ccc(Cl)cc1` are 42 nM, 8.2 nM and 10 nM.
Turning to `CN(C)CC[C@H](CSc1ccccc1)Nc1ccc(S(=O)(=O)Nc2ccc(N3CCN(c4cccc(-c5c(C(=O)O)nn(C)c5-c5ccc(Cl)cc5)c4)CC3)cc2)cc1[N+](=O)[O-]`, the IC50 in test [2] is more than 1000 nM; at Bcl-2-like protein 1 it was 6.1 nM; in test [1], 7.1 nM.
For the compound `CC1(C)CCC(c2ccc(Cl)cc2)=C(CN2CCN(c3ccc(C(=O)NS(=O)(=O)c4ccc(N[C@H](CCN5CCOCC5)CSc5ccccc5)c(S(=O)(=O)C(F)(F)F)c4)cc3)CC2)C1` [NAVITOCLAX], the IC50 in the test with NCI-H1417 is 54.2 nM; in the test on NCI-H187, 38.4 nM; with NCI-H1963, 26.6 nM.
`CN(C)CC[C@H](CSc1ccccc1)Nc1ccc(S(=O)(=O)Nc2ccc(N3CCN(c4cccc(-c5cnoc5-c5ccc(Cl)cc5)c4)CC3)cc2)cc1[N+](=O)[O-]`: the figures for the IC50 (in test [2]; on Bcl-2-like protein 1; in test [1]) were more than 10000 nM, 22 nM and 350 nM, respectively.
Compound `CCn1c(C)c(C(=O)O)c(-c2cccc(N3CCN(c4ccc(NS(=O)(=O)c5ccc(N[C@H](CCN(C)C)CSc6ccccc6)c([N+](=O)[O-])c5)cc4)CC3)c2)c1-c1ccc(Cl)cc1` showed an IC50 in test [1] of 2 nM.
On to `Cc1cc(-c2cccc(N3CCN(c4ccc(NS(=O)(=O)c5ccc(N[C@H](CCN(C)C)CSc6ccccc6)c([N+](=O)[O-])c5)cc4)CC3)c2)c(-c2ccc(Cl)cc2)n1C`, for which the IC50 in test [2] is more than 10000 nM.
`Cc1c(Cl)c(-c2cccc(N3CCN(c4ccc(NS(=O)(=O)c5ccc(N[C@H](CCN(C)C)CSc6ccccc6)c([N+](=O)[O-])c5)cc4)CC3)c2)c(-c2ccc(Cl)cc2)n1C`: the half-maximal inhibitory concentration (IC50) in test [2] was more than 1000 nM; at Bcl-2-like protein 1 it was 12 nM; in test [1] it was 260 nM.
For `CN(C)CC[C@H](CSc1ccccc1)Nc1ccc(S(=O)(=O)Nc2ccc(N3CCN(c4cccc(-c5c(C(=O)O)c(Cl)n(C)c5-c5ccc(Cl)cc5)c4)CC3)cc2)cc1[N+](=O)[O-]`, the values for the IC50 (in test [2]; at Bcl-2-like protein 1; in test [1]) were 100 nM, 4.7 nM and 1.5 nM, respectively.
On the same counts, the results for `CN(C)CC[C@H](CSc1ccccc1)Nc1ccc(S(=O)(=O)Nc2ccc(N3CCN(c4cccc(-c5c(-c6ccc(Cl)cc6)nn(C)c5C(=O)O)c4)CC3)cc2)cc1[N+](=O)[O-]` are 541 nM, 5.9 nM and 3.7 nM.
On to `CN(C)CC[C@H](CSc1ccccc1)Nc1ccc(S(=O)(=O)Nc2ccc(N3CCN(c4cccc(-c5c(C(=O)O)c(C(F)(F)F)n(C)c5-c5ccc(Cl)cc5)c4)CC3)cc2)cc1[N+](=O)[O-]`, for which the IC50 in test [2] was determined as 496 nM; on Bcl-2-like protein 1, 6 nM; in test [1], 1.1 nM.
Regarding `Cc1c(C(F)(F)F)c(-c2cccc(N3CCN(c4ccc(NS(=O)(=O)c5ccc(N[C@H](CCN(C)C)CSc6ccccc6)c([N+](=O)[O-])c5)cc4)CC3)c2)c(-c2ccc(Cl)cc2)n1C`, the IC50 is more than 1000 nM in test [2], 13 nM on Bcl-2-like protein 1 and 271 nM in test [1].
